Assay results: ChEMBL document CHEMBL1123030, “N-(Aminoalkyl)imide antineoplastic agents. Synthesis and biological activity” (J Med Chem, 1985)
Activity calls are given as the source filed them. No cut-off for these calls is given here.

Legend:
[1] = system: Mus musculus; assay: Compound was evaluated for inhibitory activity in vivo against P388 leukemia cells in mice at a dose of 200 mg/kg upon intraperitoneal administration; format: functional
How it was run: (§1)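 Tumor source was ascites fluid implanted into BDF₁ mice. Tumor inoculation and drug dosing were both intraperitoneal, given once daily for 5 days (q1d × 5). Screening and data interpretation followed the general NCI protocol.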

[2] = system: P388; assay: Inhibitory activity in vivo against P388 leukemia cells in mice at a dose of 50 mg/kg upon intraperitoneal administration; format: functional, Mus musculus; how it was run: as §1
[3] = system: L1210; assay: Cytotoxic activity against L1210 leukemia in vitro.; format: functional, Mus musculus
[4] = system: P388; assay: Inhibitory activity in vivo against P388 leukemia cells in mice at a dose of 12.5 mg/kg upon intraperitoneal administration; format: functional, Mus musculus; how it was run: as §1
[5] = organism: Homo sapiens; assay: Compound was tested for cytotoxic activity against human colon adenocarcinoma in vitro; IA means inactive; format: functional
[6] = system: P388; assay: Inhibitory activity in vivo against P388 leukemia cells in mice at a dose of 100 mg/kg upon intraperitoneal administration; format: functional, Mus musculus; how it was run: as §1
[7] = system: Mus musculus; assay: Compound was evaluated for inhibitory activity in vivo against P388 leukemia cells in mice at a dose of 400 mg/kg upon intraperitoneal administration; format: functional; how it was run: as §1
[8] = system: P388; assay: Inhibitory activity in vivo against P388 leukemia cells in mice at a dose of 25 mg/kg upon intraperitoneal administration; format: functional, Mus musculus; how it was run: as §1
[9] = Cytotoxic activity against human colon adenocarcinoma in vitro; format: functional
[10] = (§2) Compound was tested for cytotoxic activity against human colon adenocarcinoma in vitro; IA means Inactive
[11] = system: L1210; assay: Compound was tested for cytotoxic activity against L1210 leukemia in vitro; IA means Inactive; format: functional, cell-based; conditions: Mus musculus
[12] = system: Mus musculus; assay: Compound was evaluated for inhibitory activity in vivo against P388 leukemia cells in mice at a dose of 15 mg/kg upon intraperitoneal administration; format: functional; how it was run: as §1
[13] = system: Mus musculus; assay: Compound was evaluated for inhibitory activity in vivo against P388 leukemia cells in mice at a dose of 7.5 mg/kg upon intraperitoneal administration; format: functional; how it was run: as §1
[14] = system: Mus musculus; assay: Compound was evaluated for inhibitory activity in vivo against P388 leukemia cells in mice at a dose of 3.75 mg/kg upon intraperitoneal administration; format: functional; how it was run: as §1
[15] = system: Mus musculus; assay: Compound was evaluated for inhibitory activity in vivo against P388 leukemia cells in mice at a dose of 60 mg/kg upon intraperitoneal administration; format: functional; how it was run: as §1
[16] = system: Mus musculus; assay: Compound was evaluated for inhibitory activity in vivo against P388 leukemia cells in mice at a dose of 3.00 mg/kg upon intraperitoneal administration; format: functional; how it was run: as §1
[17] = system: Mus musculus; assay: Compound was evaluated for inhibitory activity in vivo against P388 leukemia cells in mice at a dose of 0.75 mg/kg upon intraperitoneal administration; format: functional; how it was run: as §1
[18] = system: Mus musculus; assay: Compound was evaluated for inhibitory activity in vivo against P388 leukemia cells in mice at a dose of 1.56 mg/kg upon intraperitoneal administration; format: functional; how it was run: as §1
[19] = system: Mus musculus; assay: Compound was evaluated for inhibitory activity in vivo against P388 leukemia cells in mice at a dose of 3.12 mg/kg upon intraperitoneal administration; format: functional; how it was run: as §1
[20] = system: Mus musculus; assay: Compound was evaluated for inhibitory activity in vivo against P388 leukemia cells in mice at a dose of 1.50 mg/kg upon intraperitoneal administration; format: functional; conditions: dose 1.5 mg/kg; how it was run: as §1
[21] = system: Mus musculus; assay: Compound was evaluated for inhibitory activity in vivo against P388 leukemia cells in mice at a dose of 6.25 mg/kg upon intraperitoneal administration; format: functional; how it was run: as §1
[22] = system: L1210; assay: Compound was tested for cytotoxic activity against L1210 leukemia in vitro.; IA means Inactive; format: functional, cell-based; conditions: Mus musculus
[23] = system: Mus musculus; assay: Compound was evaluated for inhibitory activity in vivo against P388 leukemia cells in mice at a dose of 0.78 mg/kg upon intraperitoneal administration; format: functional; how it was run: as §1
[24] = system: Mus musculus; assay: Compound was evaluated for inhibitory activity in vivo against P388 leukemia cells in mice at a dose of 0.39 mg/kg upon intraperitoneal administration; format: functional; how it was run: as §1
[25] = system: Mus musculus; assay: Compound was evaluated for inhibitory activity in vivo against P388 leukemia cells in mice at a dose of 120 mg/kg upon intraperitoneal administration; format: functional; how it was run: as §1
[26] = organism: Homo sapiens; assay: as §2; format: functional
[27] = system: L1210; assay: Compound was tested for cytotoxic activity against L1210 leukemia in vitro; IA means inactive; format: functional, cell-based; conditions: Mus musculus

| Structure (SMILES) | T/C [2] | Cytotoxic concentration [3] | T/C [4] | T/C [6] | T/C [8] | Cytotoxic concentration [9] | other results |
| --- | --- | --- | --- | --- | --- | --- | --- |
| CN(C)CCN1C(=O)c2cc(O)cc3cc(O)cc(c23)C1=O | 142 | 3540 nM | 122 | 148 | 130 |  | T/C [1]: 149; Cytotoxic concentration [5]: inactive; T/C [7]: 140 |
| CN(C)CCN1C(=O)c2ccc(Cl)c3c(Cl)ccc(c23)C1=O |  | 699 nM |  |  | 107 |  |  |
| CCN(CC)CCN1C(=O)c2cc([N+](=O)[O-])cc3cc([N+](=O)[O-])cc(c23)C1=O.Cl | 215 | 347 nM | 141 |  | 207 | 820 nM |  |
| CN(C)CCN1C(=O)c2cccc3cccc(c23)C1=O | 130 | 2050 nM |  | 166 | 116 |  |  |
| O=C1c2cc([N+](=O)[O-])cc3cc([N+](=O)[O-])cc(c23)C(=O)N1c1nncs1 | 127 |  | 91 | 137 | 119 |  | Cytotoxic concentration [10]: Not Active; Cytotoxic concentration [11]: inactive |
| CN(C)CCN1C(=O)c2cc(N)cc3cc(N)cc(c23)C1=O.Cl.Cl.Cl |  | 337 nM |  |  |  | 677 nM | T/C [12]: 163; T/C [13]: 163; T/C [14]: 125; T/C [15]: 188 |
| CN(C)CCN1C(=O)c2cc([N+](=O)[O-])cc3cc([N+](=O)[O-])cc(c23)C1=O.Cl |  | 36.1 nM |  |  |  | 41.3 nM | T/C [16]: 169; T/C [17]: 159; T/C [18]: 155; T/C [19]: 167; T/C [20]: 167 |
| CN(C)CCCN1C(=O)c2cc([N+](=O)[O-])cc3cc([N+](=O)[O-])cc(c23)C1=O.Cl | 154 | 1420 nM | 113 |  | 129 | 1180 nM |  |
| CCNCCN1C(=O)c2cccc3cc([N+](=O)[O-])cc(c23)C1=O.Cl |  | 700 nM | 129 |  | 162 |  | T/C [21]: 123 |
| CN(C)CCN1C(=O)c2cccc3c(O)ccc(c23)C1=O.I |  |  |  | 107 |  |  | T/C [1]: 112; Cytotoxic concentration [22]: inactive; T/C [7]: 120 |
| Cl.O=C1c2cc([N+](=O)[O-])cc3cc([N+](=O)[O-])cc(c23)C(=O)N1CCN1CCCC1 |  | 82.9 nM |  |  |  | 172 nM | T/C [23]: 126; T/C [18]: 138; T/C [19]: 136; T/C [24]: 117 |
| O=C1OCCN1CCN1C(=O)c2cc([N+](=O)[O-])cc3cc([N+](=O)[O-])cc(c23)C1=O |  | 2020 nM |  |  |  |  | T/C [25]: 119; Cytotoxic concentration [26]: inactive; T/C [15]: 109 |
| CN(C)CCN1C(=O)c2ccc3c4c(ccc(c24)C1=O)C(=O)N(CCN(C)C)C3=O |  |  |  |  |  |  | T/C [21]: 125; T/C [19]: 116 |
| COc1ccc2c3c(ccc(OC)c13)C(=O)N(CCN(C)C)C2=O | 120 |  |  | 118 | 102 |  | T/C [1]: 123; Cytotoxic concentration [27]: inactive |
| CCN(CC)CCN1C(=O)c2cccc3cc([N+](=O)[O-])cc(c23)C1=O.Cl |  | 1370 nM | 120 |  | 149 |  |  |
